Measured values taken from ChEMBL document CHEMBL2424622, “Development of amino-pyrimidine inhibitors of c-Jun N-terminal kinase (JNK): kinase profiling guided optimization of a 1,2,3-benzotriazole lead” (Bioorg Med Chem Lett, 2013).

Assays:
[1] = target: Serine/threonine-protein kinase 16 (Homo sapiens, UniProt O75716); assay: Competitive binding affinity to STK16 (unknown origin) at 10 uM in presence of ATP relative to control
Procedure, shortened: (§1)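 In vitro ATP-site competition binding assay across a diverse panel of 128 kinases, with compound tested at a single concentration. Kinase selectivity scores (S15) were calculated from the panel profiles.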

[2] = target: Tyrosine-protein kinase Fyn (Homo sapiens) (UniProt P06241); assay: Competitive binding affinity to FYN (unknown origin) at 10 uM in presence of ATP relative to control
Chain of Tyrosine-protein kinase Fyn (Homo sapiens) (P06241 2-537 limits assumed): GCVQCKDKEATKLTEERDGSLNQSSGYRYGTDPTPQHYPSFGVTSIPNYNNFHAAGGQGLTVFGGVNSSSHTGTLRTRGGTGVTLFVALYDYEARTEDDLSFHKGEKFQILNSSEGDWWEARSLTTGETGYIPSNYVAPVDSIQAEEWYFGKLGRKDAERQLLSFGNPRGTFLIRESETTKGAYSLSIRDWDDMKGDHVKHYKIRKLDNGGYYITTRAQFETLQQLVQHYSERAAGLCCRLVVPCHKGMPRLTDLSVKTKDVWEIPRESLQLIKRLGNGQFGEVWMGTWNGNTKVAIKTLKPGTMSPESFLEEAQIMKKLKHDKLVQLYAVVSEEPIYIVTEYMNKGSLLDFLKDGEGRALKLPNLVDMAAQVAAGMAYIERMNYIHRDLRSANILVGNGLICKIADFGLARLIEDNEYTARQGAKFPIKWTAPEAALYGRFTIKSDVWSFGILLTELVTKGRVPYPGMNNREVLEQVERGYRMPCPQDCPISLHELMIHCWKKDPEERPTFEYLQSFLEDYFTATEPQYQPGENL
Procedure, shortened: (§2)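 In vitro ATP-site competition binding assay, part of profiling against a diverse panel of 128 kinases. Each compound was tested at a single concentration of 10 µM. Kinome selectivity was summarized as S15 selectivity scores.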

[3] = target: Dual specificity protein kinase CLK1 (Homo sapiens) (UniProt P49759); assay: Competitive binding affinity to CLK1 (unknown origin) at 10 uM in presence of ATP relative to control
Chain of Dual specificity protein kinase CLK1 (Homo sapiens) (P49759 whole entry, looked up): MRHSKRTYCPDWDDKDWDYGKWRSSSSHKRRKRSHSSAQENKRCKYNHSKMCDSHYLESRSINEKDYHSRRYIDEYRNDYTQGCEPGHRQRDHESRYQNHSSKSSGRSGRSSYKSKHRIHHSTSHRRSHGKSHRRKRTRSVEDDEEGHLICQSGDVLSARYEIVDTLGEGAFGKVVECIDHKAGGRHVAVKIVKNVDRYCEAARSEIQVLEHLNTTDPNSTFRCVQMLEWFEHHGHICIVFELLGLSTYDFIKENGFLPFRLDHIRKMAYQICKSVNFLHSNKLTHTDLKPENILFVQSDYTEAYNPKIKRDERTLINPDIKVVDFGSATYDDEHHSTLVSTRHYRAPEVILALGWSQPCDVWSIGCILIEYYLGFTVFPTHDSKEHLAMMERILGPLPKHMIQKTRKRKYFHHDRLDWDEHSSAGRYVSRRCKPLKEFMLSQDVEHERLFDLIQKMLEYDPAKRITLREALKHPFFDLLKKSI

[4] = target: Calcium/calmodulin-dependent protein kinase type II subunit beta (Homo sapiens) (UniProt Q13554); assay: Competitive binding affinity to CAMK2B (unknown origin) at 10 uM in presence of ATP relative to control
Chain of Calcium/calmodulin-dependent protein kinase type II subunit beta (Homo sapiens) (Q13554 whole entry): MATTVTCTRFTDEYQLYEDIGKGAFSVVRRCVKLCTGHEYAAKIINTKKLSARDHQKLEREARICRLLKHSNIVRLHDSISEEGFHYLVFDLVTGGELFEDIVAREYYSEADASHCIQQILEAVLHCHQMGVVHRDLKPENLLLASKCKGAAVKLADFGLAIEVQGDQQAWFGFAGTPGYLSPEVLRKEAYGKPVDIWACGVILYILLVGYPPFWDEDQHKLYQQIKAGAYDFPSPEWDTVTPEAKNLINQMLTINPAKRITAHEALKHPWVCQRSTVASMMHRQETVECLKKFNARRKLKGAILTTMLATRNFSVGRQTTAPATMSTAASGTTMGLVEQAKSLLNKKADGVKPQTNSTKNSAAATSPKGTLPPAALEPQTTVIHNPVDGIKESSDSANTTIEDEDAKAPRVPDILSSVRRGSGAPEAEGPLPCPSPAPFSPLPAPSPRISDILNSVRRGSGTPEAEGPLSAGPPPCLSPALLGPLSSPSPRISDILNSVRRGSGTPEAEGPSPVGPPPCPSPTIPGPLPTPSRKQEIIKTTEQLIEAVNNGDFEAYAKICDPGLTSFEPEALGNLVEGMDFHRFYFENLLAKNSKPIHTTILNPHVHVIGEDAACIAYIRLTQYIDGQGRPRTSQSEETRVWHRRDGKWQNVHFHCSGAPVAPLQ

[5] = target: T1, Aurora kinase C (Homo sapiens) (UniProt Q9UQB9); assay: Competitive binding affinity to AURKC (unknown origin) at 10 uM in presence of ATP relative to control
T1 sequence (whole entry): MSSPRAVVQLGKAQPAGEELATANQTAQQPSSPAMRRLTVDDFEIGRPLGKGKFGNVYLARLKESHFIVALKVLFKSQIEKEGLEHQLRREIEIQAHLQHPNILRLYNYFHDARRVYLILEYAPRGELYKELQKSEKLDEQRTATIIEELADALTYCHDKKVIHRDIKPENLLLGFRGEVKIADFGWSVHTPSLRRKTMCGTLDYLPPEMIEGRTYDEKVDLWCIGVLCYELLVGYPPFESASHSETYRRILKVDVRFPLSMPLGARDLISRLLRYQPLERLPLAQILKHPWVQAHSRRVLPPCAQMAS

[6] = target: RAF proto-oncogene serine/threonine-protein kinase (Homo sapiens) (UniProt P04049); assay: Competitive binding affinity to RAF1 (unknown origin) at 10 uM in presence of ATP relative to control; procedure, shortened: as §1
Chain of RAF proto-oncogene serine/threonine-protein kinase (Homo sapiens) (P04049 whole entry): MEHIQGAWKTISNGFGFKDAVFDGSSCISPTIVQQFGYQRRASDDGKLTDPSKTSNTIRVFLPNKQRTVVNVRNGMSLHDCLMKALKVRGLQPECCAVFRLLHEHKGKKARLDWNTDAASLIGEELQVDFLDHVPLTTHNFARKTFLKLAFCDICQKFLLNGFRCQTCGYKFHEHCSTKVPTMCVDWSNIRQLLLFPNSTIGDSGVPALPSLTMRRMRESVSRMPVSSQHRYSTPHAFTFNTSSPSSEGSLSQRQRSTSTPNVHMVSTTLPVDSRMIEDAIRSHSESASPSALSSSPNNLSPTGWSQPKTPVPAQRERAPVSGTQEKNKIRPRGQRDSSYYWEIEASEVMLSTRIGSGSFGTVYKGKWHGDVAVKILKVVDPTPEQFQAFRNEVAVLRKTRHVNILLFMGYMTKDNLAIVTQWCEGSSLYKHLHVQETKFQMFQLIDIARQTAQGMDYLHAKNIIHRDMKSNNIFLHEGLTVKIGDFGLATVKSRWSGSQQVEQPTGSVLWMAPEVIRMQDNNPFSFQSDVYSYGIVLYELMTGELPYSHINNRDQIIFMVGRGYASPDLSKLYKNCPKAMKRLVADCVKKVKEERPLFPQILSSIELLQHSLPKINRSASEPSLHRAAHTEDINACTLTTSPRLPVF

[7] = target: Serine/threonine-protein kinase PAK 3 (Homo sapiens) (UniProt O75914); assay: Competitive binding affinity to PAK3 (unknown origin) at 10 uM in presence of ATP relative to control; procedure, shortened: as §1
Chain of Serine/threonine-protein kinase PAK 3 (Homo sapiens) (O75914 whole entry, looked up, the tested form may be a part): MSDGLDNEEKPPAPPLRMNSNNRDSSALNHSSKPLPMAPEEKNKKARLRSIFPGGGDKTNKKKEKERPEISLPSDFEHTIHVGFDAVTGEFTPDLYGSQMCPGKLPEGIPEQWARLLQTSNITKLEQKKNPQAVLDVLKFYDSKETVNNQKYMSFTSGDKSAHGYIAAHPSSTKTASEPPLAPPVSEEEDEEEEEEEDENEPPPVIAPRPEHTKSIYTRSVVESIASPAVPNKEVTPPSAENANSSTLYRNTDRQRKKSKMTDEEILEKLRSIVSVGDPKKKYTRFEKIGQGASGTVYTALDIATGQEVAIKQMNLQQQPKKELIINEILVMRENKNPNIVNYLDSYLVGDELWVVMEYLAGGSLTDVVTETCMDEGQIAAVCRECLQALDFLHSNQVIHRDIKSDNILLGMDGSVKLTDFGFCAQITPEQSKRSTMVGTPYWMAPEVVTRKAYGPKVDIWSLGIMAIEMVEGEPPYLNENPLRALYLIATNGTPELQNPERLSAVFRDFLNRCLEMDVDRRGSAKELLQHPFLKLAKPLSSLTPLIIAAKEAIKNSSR

[8] = target: Tyrosine-protein kinase JAK1 (Homo sapiens) (UniProt P23458); assay: Competitive binding affinity to JAK1 kinase domain 1 (unknown origin) at 10 uM in presence of ATP relative to control; procedure, shortened: as §2
Chain of Tyrosine-protein kinase JAK1 (Homo sapiens) (P23458 whole entry, the tested form may be a part): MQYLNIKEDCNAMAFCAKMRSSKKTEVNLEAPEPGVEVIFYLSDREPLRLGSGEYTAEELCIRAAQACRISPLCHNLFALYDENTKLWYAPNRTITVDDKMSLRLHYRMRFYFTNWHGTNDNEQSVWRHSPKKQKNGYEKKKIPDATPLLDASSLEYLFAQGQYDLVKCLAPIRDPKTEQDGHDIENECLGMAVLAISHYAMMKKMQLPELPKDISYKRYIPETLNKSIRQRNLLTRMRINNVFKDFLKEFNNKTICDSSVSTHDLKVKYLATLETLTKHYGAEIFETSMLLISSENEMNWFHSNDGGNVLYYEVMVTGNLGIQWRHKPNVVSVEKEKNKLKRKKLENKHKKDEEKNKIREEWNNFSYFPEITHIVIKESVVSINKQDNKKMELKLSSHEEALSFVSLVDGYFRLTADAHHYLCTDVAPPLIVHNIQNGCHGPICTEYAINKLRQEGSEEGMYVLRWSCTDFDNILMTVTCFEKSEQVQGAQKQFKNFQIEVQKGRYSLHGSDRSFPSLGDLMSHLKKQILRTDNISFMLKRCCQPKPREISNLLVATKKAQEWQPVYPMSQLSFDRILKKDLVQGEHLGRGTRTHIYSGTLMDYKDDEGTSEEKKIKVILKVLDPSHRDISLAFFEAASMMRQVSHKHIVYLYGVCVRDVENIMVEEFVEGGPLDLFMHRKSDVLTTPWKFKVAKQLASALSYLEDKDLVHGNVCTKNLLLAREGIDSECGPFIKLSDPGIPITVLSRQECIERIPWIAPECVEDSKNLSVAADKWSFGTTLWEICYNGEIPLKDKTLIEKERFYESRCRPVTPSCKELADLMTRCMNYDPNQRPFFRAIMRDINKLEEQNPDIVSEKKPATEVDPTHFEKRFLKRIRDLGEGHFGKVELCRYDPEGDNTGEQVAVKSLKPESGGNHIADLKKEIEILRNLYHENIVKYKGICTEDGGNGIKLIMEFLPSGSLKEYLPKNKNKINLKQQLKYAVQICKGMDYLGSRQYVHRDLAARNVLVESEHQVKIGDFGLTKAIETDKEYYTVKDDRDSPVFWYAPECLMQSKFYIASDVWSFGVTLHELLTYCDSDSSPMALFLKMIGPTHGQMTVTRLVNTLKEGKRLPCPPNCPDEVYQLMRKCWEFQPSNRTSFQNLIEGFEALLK

[9] = target: Tyrosine-protein kinase HCK (Homo sapiens) (UniProt P08631); assay: Competitive binding affinity to HCK (unknown origin) at 10 uM in presence of ATP relative to control; procedure, shortened: as §2
Chain of Tyrosine-protein kinase HCK (Homo sapiens) (P08631 2-526 limits assumed): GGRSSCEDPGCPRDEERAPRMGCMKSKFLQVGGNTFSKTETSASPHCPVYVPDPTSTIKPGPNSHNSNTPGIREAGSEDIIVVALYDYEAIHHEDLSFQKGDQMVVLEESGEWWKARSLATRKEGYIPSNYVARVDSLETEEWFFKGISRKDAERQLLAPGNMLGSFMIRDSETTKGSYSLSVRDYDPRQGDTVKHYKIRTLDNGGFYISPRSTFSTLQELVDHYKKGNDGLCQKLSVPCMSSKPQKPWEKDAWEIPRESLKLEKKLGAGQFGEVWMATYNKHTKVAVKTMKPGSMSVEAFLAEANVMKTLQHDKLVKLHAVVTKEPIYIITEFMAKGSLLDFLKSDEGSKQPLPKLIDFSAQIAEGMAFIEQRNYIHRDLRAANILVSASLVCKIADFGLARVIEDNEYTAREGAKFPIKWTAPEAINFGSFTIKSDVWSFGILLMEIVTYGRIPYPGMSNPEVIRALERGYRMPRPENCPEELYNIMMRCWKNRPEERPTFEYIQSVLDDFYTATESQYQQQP

[10] = target: T2, Cyclin-G-associated kinase (Homo sapiens) (UniProt O14976); assay: Competitive binding affinity to GAK (unknown origin) at 10 uM in presence of ATP relative to control; procedure, shortened: as §2
T2 sequence (whole entry): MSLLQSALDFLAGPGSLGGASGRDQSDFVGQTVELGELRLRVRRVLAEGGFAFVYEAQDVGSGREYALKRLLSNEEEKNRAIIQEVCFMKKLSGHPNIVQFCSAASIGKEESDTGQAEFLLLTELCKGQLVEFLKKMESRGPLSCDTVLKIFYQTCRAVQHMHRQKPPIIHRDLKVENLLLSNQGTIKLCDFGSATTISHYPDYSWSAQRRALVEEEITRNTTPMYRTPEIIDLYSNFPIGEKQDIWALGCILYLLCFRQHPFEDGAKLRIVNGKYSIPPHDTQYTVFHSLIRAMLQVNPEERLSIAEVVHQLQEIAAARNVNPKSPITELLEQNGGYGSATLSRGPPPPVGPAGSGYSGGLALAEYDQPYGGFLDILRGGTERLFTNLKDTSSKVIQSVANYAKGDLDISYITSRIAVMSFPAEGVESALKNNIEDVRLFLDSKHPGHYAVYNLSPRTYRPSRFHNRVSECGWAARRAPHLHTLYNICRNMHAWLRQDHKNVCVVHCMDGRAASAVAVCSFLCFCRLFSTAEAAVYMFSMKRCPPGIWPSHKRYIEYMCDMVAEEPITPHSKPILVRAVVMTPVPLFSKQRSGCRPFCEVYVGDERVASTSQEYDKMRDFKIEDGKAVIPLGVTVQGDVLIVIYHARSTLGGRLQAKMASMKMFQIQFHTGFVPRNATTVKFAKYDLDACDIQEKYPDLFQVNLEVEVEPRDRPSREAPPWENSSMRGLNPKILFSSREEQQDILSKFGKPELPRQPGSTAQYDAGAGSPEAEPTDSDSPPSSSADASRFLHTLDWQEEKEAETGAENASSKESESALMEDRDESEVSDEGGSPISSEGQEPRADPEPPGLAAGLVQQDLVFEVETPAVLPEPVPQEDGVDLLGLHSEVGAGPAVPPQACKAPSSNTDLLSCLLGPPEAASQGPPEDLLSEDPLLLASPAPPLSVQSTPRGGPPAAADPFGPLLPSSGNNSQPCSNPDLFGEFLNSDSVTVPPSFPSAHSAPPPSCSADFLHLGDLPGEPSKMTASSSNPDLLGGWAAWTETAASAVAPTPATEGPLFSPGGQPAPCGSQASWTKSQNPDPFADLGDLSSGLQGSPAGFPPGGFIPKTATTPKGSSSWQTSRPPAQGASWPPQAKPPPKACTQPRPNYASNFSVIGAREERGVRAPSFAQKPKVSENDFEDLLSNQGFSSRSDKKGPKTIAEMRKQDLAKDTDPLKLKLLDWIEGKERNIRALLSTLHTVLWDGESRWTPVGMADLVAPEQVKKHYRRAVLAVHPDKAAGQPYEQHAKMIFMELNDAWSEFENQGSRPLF

Chain of Serine/threonine-protein kinase 16 (O75716 whole entry): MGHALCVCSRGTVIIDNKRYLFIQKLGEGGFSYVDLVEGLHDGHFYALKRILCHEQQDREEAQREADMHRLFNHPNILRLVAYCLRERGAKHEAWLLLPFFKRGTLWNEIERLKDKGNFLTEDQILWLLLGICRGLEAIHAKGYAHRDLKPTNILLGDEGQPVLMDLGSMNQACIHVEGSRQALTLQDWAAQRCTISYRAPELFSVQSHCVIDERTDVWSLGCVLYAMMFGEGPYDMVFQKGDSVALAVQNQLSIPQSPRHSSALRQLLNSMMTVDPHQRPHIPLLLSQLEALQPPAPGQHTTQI

Row | Structure (SMILES) | inhibition [1] [%] | inhibition [2] [%] | inhibition [3] [%] | inhibition [4] [%] | inhibition [5] [%] | inhibition [6] [%] | inhibition [7] [%] | inhibition [8] [%] | inhibition [9] [%] | inhibition [10] [%]
1 | CS(=O)(=O)CCCOc1cccc2c1ccn2-c1ccnc(N[C@H]2CC[C@H](C(=O)N3CCC(O)CC3)CC2)n1 | > 85 |  |  |  |  |  |  |  |  | 
2 | O[C@H]1CC[C@H](Nc2nccc(-n3ccc4ccccc43)n2)CC1 | < 50 | < 50 | 91 | 80 | < 50 | < 50 | < 50 | < 50 | < 50 | 91
3 | N[C@H]1CC[C@H](Nc2nccc(-n3nnc4ccccc43)n2)CC1 | 83 | 80 | 100 | < 50 | 97 | < 50 | 90 | < 50 | 78 | 91
4 | O[C@H]1CC[C@H](Nc2nccc(-n3nnc4ccccc43)n2)CC1 | < 50 | < 50 | 95 | 67 | < 50 | < 50 | 76 | < 50 | < 50 | 100
5 | O[C@H]1CC[C@H](Nc2nccc(-n3ncc4ccccc43)n2)CC1 | 81 | < 50 | 93 | 87 | < 50 | < 50 | 75 | 88 | < 50 | 100
6 | O=C([C@H]1CC[C@H](Nc2nccc(-n3nnc4ccccc43)n2)CC1)N1CCOCC1 | 93 | 81 | 87 | < 50 | < 50 | < 50 | < 50 | < 50 | < 50 | 100
7 | O[C@H]1CC[C@H](Nc2nccc(-c3n[nH]c4ccccc34)n2)CC1 | 100 | 77 | 100 | 88 | 96 | < 50 | 99 | 99 | 66 | 100
